Bioassay records as filed in PubChem BioAssay.
PP5 inh = PP5 phosphatase inhibitors, primary screen, biochemical, fluorescence | Serine/threonine-protein phosphatase 5 (Homo sapiens), P53041 | purified PP5c, OMFP substrate fluorescence | inhibition, % at 6.7 µM | 320,000 compounds, 0.18% hits | AID 1987, 2009;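 active = inhibition above the campaign's mean inhibition across all tested compounds plus 3 SD, cut at about 9.5% in these data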
JMJD2C inh = inhibitors of GASC-1 histone demethylase, primary screen, biochemical, fluorescence, DELFIA europium. Lysine-specific demethylase 4C (Homo sapiens), Q9H3R0. GST-JMJD2C(1-420) H3K9me3 demethylation. inhibition, % at 2.35 µM. 330,000 compounds, 0.069% hits. AID 2099, 2009;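 active = more than half of a compound's replicate wells show inhibition beyond 50%, single wells judged on their own value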;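 note: signal counts dimethyl H3K9 product captured on neutravidin plate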
Fh CTSL1 inh = Fasciola hepatica cathepsin L1 inhibitors, primary screen, counter-screen for PFM18AAP inhibitor project, biochemical, QFRET, fluorogenic peptide substrate. recombinant F. hepatica cathepsin L1, Z-Leu-Arg-MCA fluorescence. inhibition, % at 5.96 µM. 300,000 compounds, 0.49% hits. AID 1906, 2009;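 active = inhibition above the mean of all tested compounds plus 3 SD, set per screening campaign, cut at about 17% in these data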
Cardio protect = cardioprotection against H2O2-induced cell death, primary screen, uHTS, H9c2 cells, ATPLite luminescence. H9c2 cardiomyocytes, H2O2 injury protection, 2 h. AID 588492, 2011. 360,000 compounds, 0.63% hits. protection from H2O2 cell death, % at 20 µM;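 active = compounds giving at least 50% protection of heart cells from peroxide-induced death in the single-dose screen, raw or plate-pattern-corrected value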
pCIP destab = p/CIP-EGFP fusion destabilizers, primary screen, fluorescence, F442A cells. 290,000 compounds, 0.01% hits. 16 h. decrease of EGFP signal, % at 10 µM;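 active = EGFP signal decrease of at least 30% at 10 µM or well 3 SD below plate mean, unless failing retest; inactive = the rest, including hits failing retest or dose response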
T cruzi repl = inhibitors of intracellular T. cruzi growth, primary screen, luminescence, NIH3T3 host cells; 300,000 compounds, 1.4% hits; inhibition, % (concentration not given with the values); T. cruzi beta-gal in NIH3T3, 90 h;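 active = mean inhibition across valid replicates above about 55%, limit read from the data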;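 note: signal also drops with host cell toxicity which is not excluded here; higher percent means less beta-gal luminescence so fewer parasites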
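compound dosing = single 50 nL compound addition per well in DMSO | material = NIH/3T3 host cells with β-galactosidase reporter T. cruzi | input = 5,000 host fibroblasts per well | timing = ≥90 h infection period, 3 h prior cell attachment | read-out basis = percent inhibition of parasite-derived β-gal signal | detection = GalScreen β-gal luminescence, detergent lysis, 60 min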
A number is an active result; i = inactive; nt = no result shown. Compounds with a hit are over-represented: about 2.4% of the library has one in this group of screens.

SMILES	PP5 inh	JMJD2C inh	Fh CTSL1 inh	Cardio protect	pCIP destab	T cruzi repl
Cc1cccc(C=Nc2ccc3c4c(cccc24)CC3)c1O	i	i	i	i	i	i
O=C(/C=C/c1ccccc1Cl)c1ccccc(=O)c1O	i	i	i	69.9	i	57.9
O=C(NCc1ccncc1)c1ccc(S(=O)(=O)Nc2ccccc2)cc1	i	i	i	i	nt	i
Cc1ccc(OCc2nnc(SCC(=O)CC(=O)Nc3ccccc3)o2)cc1	i	i	25	i	i	i
CCCc1cc(-n2ccnc2C)n2c(nc3ccccc32)c1C#N	i	i	i	i	nt	i
O=[N+]([O-])c1ccc(/C=N/n2cnc3ccccc32)s1	i	i	i	i	i	73
CN(c1ccccc1)S(=O)(=O)c1ccc(Cl)c(C(=O)Nc2nc3ccccc3[nH]2)c1	i	i	i	i	i	i
CN1/C(=C\C=C2/SC(=S)NC2=O)C(C)(C)c2ccccc21	i	i	i	i	i	75
CCCC(C)NC(=O)CN1C(=O)NC2(CCc3ccccc32)C1=O (configuration not stated)	i	i	i	i	i	i
O=[N+]([O-])c1ccc2nc(Cl)nc(-c3ccccc3)c2c1	nt	i	nt	i	i	i
Cc1ccc(C(=O)Oc2oc(-c3ccco3)nc2C=Nc2ccc(Cl)cc2)cc1	i	i	21.4	i	i	i
COc1cc(/C=N/Nc2ccccc2)ccc1O	i	i	i	i	i	i
O=C(CC1CCCCC1)NCCS(=O)(=O)N1CCN(c2ccccc2)CC1	i	i	i	i	nt	i
CCOc1cc(/C=C2\CN(C)C/C(=C\c3ccc(O)c(OCC)c3)C2=O)ccc1O	i	i	i	i	i	61.9
O=C(C(=O)N(Cc1ccccc1)Cc1ccccc1)c1c(-c2ccccc2)[nH]c2ccccc12	nt	nt	nt	86	nt	nt
CC(C)(C)n1nnnc1C(c1cccnc1)N1CCN(c2ccccc2)CC1 (configuration not stated)	i	i	i	i	i	55
Cc1ccc2c(C)nc(N/C(N)=N/S(=O)(=O)c3ccc([N+](=O)[O-])cc3)nc2c1	i	i	i	i	i	55.1
CCC(=O)N1CCCC(C)(C(=O)Nc2ccc(C)c(C)c2)C1 (configuration not stated)	nt	nt	nt	i	nt	nt
Cc1nonc1NC(=O)CSc1nc2ccccc2[nH]1	i	i	17	i	i	i
CCC(C)(C)n1nnnc1C(c1ccncc1)N1CCN(c2cccc(OC)c2)CC1 (configuration not stated)	i	i	i	i	i	i
CCSC1=C(C#N)C(c2cccc(O)c2)CC(=O)N1 (configuration not stated)	i	i	i	i	i	i
Cc1cc(C)c(C)c(S(=O)(=O)N2CCN(C(=O)CCc3nc4ccccc4c(=O)[nH]3)CC2)c1C	i	i	i	70	i	i
Oc1[nH]c2ccc(Br)cc2c1N=Nc1ccc(C(F)(F)F)cn1	i	i	i	i	i	75
Cc1c(C(=O)Nc2cccc(Cl)c2)c2ccccn2c1CCc1ccncc1	nt	i	nt	i	i	55.8
CC(C)c1ccc(/C=N/n2c(COc3ccccc3)n[nH]c2=S)cc1	i	i	i	i	i	i
C=CCN1C(=O)c2ccc(C(=O)N(CC)CC(=O)Nc3ccc(OC)cc3)cc2C1=O	i	i	i	i	nt	i
Cc1csc(Cn2c(CN(C)C)nc3ccccc3c2=O)n1	i	i	i	i	i	i
